Experimental data taken from ChEMBL document CHEMBL5058577, “EUbOPEN Chemogenomics Library 2 (Multiplex)” (2022).

System: Fibroblast
Test: Multiplex assay against human fibroblast
Format: toxicity, cell-based
Method in brief: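 Four dyes were applied at seeding to live cells: Hoechst33342, BioTracker Green Microtubule Cytoskeleton Dye, MitoTracker Red and Annexin V Alexa Fluor 680. Imaging after compound addition used a CQ1 microscope at 37°C and 5% CO2. CellPathfinder machine-learning gating then sorted cells into Hoechst high-intensity objects or normal cells, normal cells into healthy, pyknosed or fragmented nuclei, and pyknosed cells into mitotic or apoptotic, with tubulin, mitochondrial-mass and membrane-permeability phenotypes given as per cents of healthy-nucleus cells.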

[1] = 12 h, 1 µM, compound concentration 1 uM, replicate 1
[2] = 12 h, 1 µM, compound concentration 1 uM, replicate 2
[3] = 12 h, 10 µM, compound concentration 10 uM, replicate 1
[4] = 12 h, 10 µM, compound concentration 10 uM, replicate 2
[5] = 24 h, 1 µM, compound concentration 1 uM, replicate 1
[6] = 24 h, 1 µM, compound concentration 1 uM, replicate 2
[7] = 24 h, 10 µM, compound concentration 10 uM, replicate 1
[8] = 24 h, 10 µM, compound concentration 10 uM, replicate 2
[9] = 48 h, 1 µM, compound concentration 1 uM, replicate 1
[10] = 48 h, 1 µM, compound concentration 1 uM, replicate 2
[11] = 48 h, 10 µM, compound concentration 10 uM, replicate 1
[12] = 48 h, 10 µM, compound concentration 10 uM, replicate 2

Structure (SMILES): C[C@H]1[C@H]2CC[C@H]3[C@@H]4CC=C5C[C@@H](N(C)C)CC[C@]5(C)[C@H]4CC[C@]23CN1C [CONESSINE]
- Population Apoptotic (%) [1]: 45%
- Population Fragmented Nuclei (%) [1]: 15%
- Population Healthy Nuclei (%) [1]: 73%
- Population Hoechst High Intensity Objects (%) [1]: 1%
- Population Membrane Permeable-Phenotype (%) [1]: 0%
- Population Mitochondria Different-Phenotype (%) [1]: 8%
- Population Mitotic Cells (%) [1]: 55%
- Population Normal (%) [1]: 98%
- Population Pyknosed Nuclei (%) [1]: 11%
- Population Tubulin-Different-Phenotype (%) [1]: 19%
- Total Cell Count [1]: 174
- Population Apoptotic (%) [2]: 29%
- Population Fragmented Nuclei (%) [2]: 33%
- Population Healthy Nuclei (%) [2]: 41%
- Population Hoechst High Intensity Objects (%) [2]: 2%
- Population Membrane Permeable-Phenotype (%) [2]: 7%
- Population Mitochondria Different-Phenotype (%) [2]: 2%
- Population Mitotic Cells (%) [2]: 70%
- Population Normal (%) [2]: 97%
- Population Pyknosed Nuclei (%) [2]: 24%
- Population Tubulin-Different-Phenotype (%) [2]: 46%
- Total Cell Count [2]: 101
- Population Apoptotic (%) [3]: 37%
- Population Fragmented Nuclei (%) [3]: 26%
- Population Healthy Nuclei (%) [3]: 60%
- Population Hoechst High Intensity Objects (%) [3]: 3%
- Population Membrane Permeable-Phenotype (%) [3]: 5%
- Population Mitochondria Different-Phenotype (%) [3]: 10%
- Population Mitotic Cells (%) [3]: 62%
- Population Normal (%) [3]: 96%
- Population Pyknosed Nuclei (%) [3]: 13%
- Population Tubulin-Different-Phenotype (%) [3]: 32%
- Total Cell Count [3]: 189
- Population Apoptotic (%) [4]: 43%
- Population Healthy Nuclei (%) [4]: 45%
- Population Membrane Permeable-Phenotype (%) [4]: 8%
- Population Mitochondria Different-Phenotype (%) [4]: 4%
- Population Mitotic Cells (%) [4]: 56%
- Population Pyknosed Nuclei (%) [4]: 28%
- Population Tubulin-Different-Phenotype (%) [4]: 58%
- Total Cell Count [4]: 110
- Population Apoptotic (%) [5]: 43%
- Population Fragmented Nuclei (%) [5]: 13%
- Population Healthy Nuclei (%) [5]: 73%
- Population Hoechst High Intensity Objects (%) [5]: 2%
- Population Membrane Permeable-Phenotype (%) [5]: 1%
- Population Mitochondria Different-Phenotype (%) [5]: 4%
- Population Mitotic Cells (%) [5]: 56%
- Population Normal (%) [5]: 97%
- Population Pyknosed Nuclei (%) [5]: 13%
- Population Tubulin-Different-Phenotype (%) [5]: 22%
- Total Cell Count [5]: 175
- Population Apoptotic (%) [6]: 40%
- Population Fragmented Nuclei (%) [6]: 27%
- Population Healthy Nuclei (%) [6]: 48%
- Population Hoechst High Intensity Objects (%) [6]: 4%
- Population Membrane Permeable-Phenotype (%) [6]: 13%
- Population Mitochondria Different-Phenotype (%) [6]: 6%
- Population Mitotic Cells (%) [6]: 59%
- Population Normal (%) [6]: 95%
- Population Pyknosed Nuclei (%) [6]: 24%
- Population Tubulin-Different-Phenotype (%) [6]: 61%
- Total Cell Count [6]: 95
- Population Apoptotic (%) [7]: 64%
- Population Fragmented Nuclei (%) [7]: 28%
- Population Healthy Nuclei (%) [7]: 61%
- Population Hoechst High Intensity Objects (%) [7]: 3%
- Population Membrane Permeable-Phenotype (%) [7]: 1%
- Population Mitochondria Different-Phenotype (%) [7]: 7%
- Population Mitotic Cells (%) [7]: 35%
- Population Normal (%) [7]: 96%
- Population Pyknosed Nuclei (%) [7]: 9%
- Population Tubulin-Different-Phenotype (%) [7]: 27%
- Total Cell Count [7]: 190
- Population Apoptotic (%) [8]: 36%
- Population Healthy Nuclei (%) [8]: 39%
- Population Hoechst High Intensity Objects (%) [8]: 2%
- Population Membrane Permeable-Phenotype (%) [8]: 7%
- Population Mitotic Cells (%) [8]: 63%
- Population Normal (%) [8]: 97%
- Population Pyknosed Nuclei (%) [8]: 32%
- Population Tubulin-Different-Phenotype (%) [8]: 60%
- Total Cell Count [8]: 106
- Population Apoptotic (%) [9]: 50%
- Population Fragmented Nuclei (%) [9]: 17%
- Population Healthy Nuclei (%) [9]: 73%
- Population Hoechst High Intensity Objects (%) [9]: 5%
- Population Membrane Permeable-Phenotype (%) [9]: 0%
- Population Mitochondria Different-Phenotype (%) [9]: 3%
- Population Mitotic Cells (%) [9]: 50%
- Population Normal (%) [9]: 94%
- Population Pyknosed Nuclei (%) [9]: 9%
- Population Tubulin-Different-Phenotype (%) [9]: 27%
- Total Cell Count [9]: 178
- Population Apoptotic (%) [10]: 47%
- Population Fragmented Nuclei (%) [10]: 37%
- Population Healthy Nuclei (%) [10]: 45%
- Population Hoechst High Intensity Objects (%) [10]: 0%
- Population Membrane Permeable-Phenotype (%) [10]: 17%
- Population Mitochondria Different-Phenotype (%) [10]: 8%
- Population Mitotic Cells (%) [10]: 52%
- Population Normal (%) [10]: 99%
- Population Pyknosed Nuclei (%) [10]: 16%
- Population Tubulin-Different-Phenotype (%) [10]: 63%
- Total Cell Count [10]: 104
- Population Apoptotic (%) [11]: 66%
- Population Fragmented Nuclei (%) [11]: 26%
- Population Healthy Nuclei (%) [11]: 62%
- Population Hoechst High Intensity Objects (%) [11]: 6%
- Population Membrane Permeable-Phenotype (%) [11]: 0%
- Population Mitochondria Different-Phenotype (%) [11]: 4%
- Population Mitotic Cells (%) [11]: 33%
- Population Normal (%) [11]: 93%
- Population Pyknosed Nuclei (%) [11]: 10%
- Population Tubulin-Different-Phenotype (%) [11]: 25%
- Total Cell Count [11]: 190
- Population Apoptotic (%) [12]: 27%
- Population Fragmented Nuclei (%) [12]: 29%
- Population Healthy Nuclei (%) [12]: 48%
- Population Hoechst High Intensity Objects (%) [12]: 2%
- Population Membrane Permeable-Phenotype (%) [12]: 8%
- Population Mitochondria Different-Phenotype (%) [12]: 6%
- Population Mitotic Cells (%) [12]: 72%
- Population Normal (%) [12]: 97%
- Population Pyknosed Nuclei (%) [12]: 22%
- Population Tubulin-Different-Phenotype (%) [12]: 62%
- Total Cell Count [12]: 102
